Assay outcomes deposited in PubChem by several laboratories.
Only some compounds are listed: those with a hit (about 1% of all), similar ones and a draw of the others.
Hep lipid drop: hepatic lipid droplet formation modulation; AML12 mouse hepatocytes, oleate lipid droplets, BODIPY imaging; inhibition, % at 6.5 µM; hit rate 0.4% among 240,000; AID 1656;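 active = lipid droplet intensity inhibited by at least 50%, with more than 500 cells counted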
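Test system: AML12 hepatocytes (mouse); reagent: oleate loading, 100 µM; dosing: one dose, 6.5 µM compound; incubation: overnight exposure; signal: fluorescence imaging, 20x objective, two fields per well; read-out basis: % inhibition of corrected integrated BODIPY droplet signal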
CTSL1 counter: counter-screen for PFM18AAP inhibitors: inhibitors of F. hepatica cathepsin L1; AID 1906; inhibition, % at 5.96 µM; recombinant F. hepatica cathepsin L1, Z-Leu-Arg-MCA fluorescence; hit rate 0.49% among 300,000;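 active = inhibition above the mean of all tested compounds plus 3 SD, set per screening campaign, cut at about 17% in these data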;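 also: 0% = plate median of test compound wells and 100% = 1 µM Z-Phe-Ala-diazomethylketone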
Arr AP2 block: human beta-arrestin and AP2 interaction inhibition | inhibition, % at 10 µM | FITC-arrestin peptide / GST-AP2 beads, flow cytometry; AP2 beta2 appendage carries R879A mutation | hit rate 0.31% among 340,000;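 active = inhibition above a set limit, near 3 SD of compounds lacking own fluorescence, cut at about 54% in these data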;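 also: plate controls were DMSO wells for no effect and 5 µM unlabelled arrestin peptide for full effect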
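test system = AP2 appendage R879A on GSH beads | buffer or medium = PBS plus Tween 20 (0.05%) and BSA (0.1%) | incubation = 12 min plus 1 h, RT | detection = bead flow cytometry, FITC channel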
p-CIP stab down: compounds decreasing mouse p/CIP protein stability; AID 1984; decrease of EGFP signal, % at 10 µM; F442A p/CIP-EGFP cells, EGFP fluorescence, 16 h; hit rate 0.01% among 290,000; Q05BA5;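 active = EGFP signal decrease of at least 30% at 10 µM or well 3 SD below plate mean, unless failing retest; inactive = the rest, including hits failing retest or dose response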
* = called active by the depositor; ? = inconclusive; nt = not tested or not shown.

SMILES | Hep lipid drop | CTSL1 counter | Arr AP2 block | p-CIP stab down
COc1ccc(NC(=O)NCc2ccc3c(c2)OCO3)cc1OC | 3.7 | 1.3 | -5.2 | -3.3
C/C(=N\NC(=O)CCCCCNC(=O)c1ccccc1)c1ccccc1O | 4.7 | -1.6 | -13.7 | -4.8
CC1(C)CC(=O)C2=C(C1)Nc1ccccc1NC2c1cccs1 (stereo not drawn) | 9.3 | -1.2 | -0.8 | -14.5
Cn1c(=O)n(C)c2cc(NC(=O)CCl)ccc21 | nt | 23.9* | -1.0 | -2.8
CN(C)C(CNC(=O)c1ccc([N+](=O)[O-])cc1Cl)c1ccco1 (stereo not drawn) | 9.3 | 18.6* | 24.5 | -0.9
COc1cccc(NC(=O)c2nn(C)c3c2CS(=O)(=O)c2ccccc2-3)c1 | -0.6 | 2.3 | 5.0 | 1.7
Cn1nc([N+](=O)[O-])nc1Sc1nnc(-c2ccccc2)o1 | ? | 63.4* | 1.2 | -10.8
CN(CC(=O)Nc1ccc(F)cc1)C(=O)COC(=O)CNC(=O)c1ccc(Cl)cc1Cl | nt | 21.2* | 13.3 | nt
COc1ccc(C(=O)COC(=O)CNC(=O)C2CCCCC2)c(OC)c1 | -1.4 | 34.5* | 6.0 | -12.7
Cc1ccc(S(=O)(=O)/N=C2\C=C(Nc3cccc(C(=O)O)c3)C(=O)c3ccccc32)cc1 | -0.5 | 62.7* | 18.7 | 3.6
CC(C)C(=O)N1CCc2cc(-c3csc(N)n3)ccc21 | 2.4 | -1.2 | 7.5 | -8.3
CCN(CC)C(=O)Cn1cc(C(=O)C(=O)N2CCN(c3ccccc3)CC2)c2ccccc21 | -13.2 | -7.4 | -11.8 | -3.7
OCCCNc1ncnc2sc3c(c12)CCN(Cc1ccccc1)C3 | 6.5 | 32.0* | 25.0 | 0.5
O=C(CNC(=O)C1CCCCC1)OCC(=O)c1ccc(Br)cc1 | -1.8 | nt | -1.9 | 10.1
O=Cc1ccc(Sc2nnc(-c3ccccc3)o2)c([N+](=O)[O-])c1 | nt | -0.2 | -12.7 | 3.4
Cc1ccc(C(=O)N2CCCCCC2)cc1S(=O)(=O)Nc1ccccc1 | -5.8 | nt | 17.5 | -18.1
O=C(N/N=C/c1ccccn1)c1cc(-c2ccc(Cl)cc2)nc2ccccc12 | 9.4 | -0.7 | -1.4 | 9.2
O=C(Cc1ccc(O)cc1)NCCNC(=S)NCc1ccccc1 | -1.7 | 25.2* | 0.5 | 0.0
Oc1ccc(/C=N/Nc2nc(-c3cccnc3)nc3ccccc23)c(O)c1 | -3.2 | 4.9 | 8.3 | -13.2
CCOC(=O)C(Cc1ccc(O)cc1)NC(=O)CNC(=O)C(CC(C)C)NC(=O)OC(C)(C)C (stereo not drawn) | 8.4 | 29.3* | 7.3 | -15.1
Cc1ccc(CNC(=O)CSc2nc(C)cc(C)c2C#N)cc1 | nt | 17.0* | 0.8 | -10.7
COC(=O)CCC/C=C1/SCC(NC(=O)c2ccccc2)C1O (stereo not drawn) | 2.2 | 47.9* | 20.5 | -31.8
Cc1ccc(S(=O)(=O)/N=C2\C=C(Nc3cccc(C(=O)O)c3)C(=O)c3ccccc32)c(C)c1 | 5.0 | 45.6* | 10.4 | -3.3
Cn1c(/C=C/c2cccc([N+](=O)[O-])c2)c([N+](=O)[O-])c(=O)n(C)c1=O | -1.5 | -2.0 | 1.1 | -4.2
O=C(CN1C(=O)C2C3C=CC(C3)C2C1=O)Nc1ccc(C(=O)O)cc1 (stereo not drawn) | nt | -3.7 | -7.1 | -7.0
SMILES | Hep lipid drop | CTSL1 counter | Arr AP2 block | p-CIP stab down
CN1CCN(C2=C(Cl)C(=O)C(c3cnc(N4CCCCC4)s3)=C(Cl)C2=O)CC1 | -3.7 | -1.4 | 107.0* | -15.5
O=C(c1ccco1)N1CCN(C(c2ccccc2Cl)c2nnnn2CC2CCCO2)CC1 (stereo not drawn) | nt | 19.4* | 26.1 | -10.1
CCN(c1ccccc1C)S(=O)(=O)c1nnc(NC(=O)c2ccco2)s1 | -13.2 | 0.0 | 7.8 | -11.2
O=C(NC1CCCCC1)N(CCN1CCCC1)Cc1cc2cc3c(cc2[nH]c1=O)OCCO3 | 2.3 | -0.4 | -4.3 | -8.0
CCCCNC(=S)N(CCN(CC)CC)Cc1cc2cc3c(cc2[nH]c1=O)OCCO3 | -27.7 | 17.6* | -14.4 | -18.2
COc1ccc(-c2nc(CCl)cs2)cc1 | 5.1 | 5.3 | -3.2 | 16.3
O=C(COc1ccc(Cl)cc1)NCCCNC(=O)c1cccnc1 | 0.7 | 16.8* | -10.5 | -16.0
N#Cc1ccc(-c2nnnn2-c2ccc3c(c2)OCO3)cc1 | nt | -0.4 | 0.9 | -6.2
O=C1COc2ccc(C(=O)COC(=O)CNC(=O)C3CCCCC3)cc2N1 | -12.3 | 31.2* | 35.1 | 12.2
COc1cccc(NC(=O)[C@@H]2CCCN2C(=O)C2CCN(S(=O)(=O)c3ccc(C)cc3)CC2)c1 | nt | 2.8 | 5.0 | 0.9
O=C(NCCN1CCOCC1)/C(=C/c1ccccc1)NC(=O)c1ccccc1 | -5.8 | -0.3 | -2.1 | -9.8
Cc1nc(N2N=C(c3ccc(Cl)cc3)CC2c2ccco2)sc1C(=O)N(C)C (stereo not drawn) | 2.5 | 25.1* | 15.0 | -17.1
CCc1ccc(-c2cn(-c3nc(C)cc(C)n3)c(=N)o2)cc1 | 27.0 | 61.5* | -2.1 | -36.3
CCOc1ccc(C2CC(c3ccc(OC)cc3)n3ncnc3N2)cc1 (stereo not drawn) | -28.2 | 18.1* | 17.6 | -12.8
O=C(Cc1ccccc1Cl)NC1(O)C(=O)c2ccccc2C1=O | 9.1 | 25.8* | 1.0 | -4.6
CCc1nnc(NC(=O)CCC(=O)N2CCN(Cc3cc(F)ccc3OC)CC2)s1 | nt | 0.6 | -55.9 | -5.1
Cc1c(C(=O)NCCN2CCOC2=O)oc2c(F)cccc12 | -1.2 | -1.6 | -2.8 | 1.2
COc1ccc2c(c1)c(=O)oc1cc(OC(C(=O)O)c3ccccc3)ccc12 (stereo not drawn) | -2.4 | 1.7 | -5.5 | -1.5
C=CCN1C=C/C(=C\C=C(C#N)C#N)c2ccccc21 | -2.8 | 0.1 | 3.5 | -11.8
Cc1ccc(S(=O)(=O)/N=C2\C=C(Nc3ccc(O)cc3)C(=O)c3ccccc32)cc1 | nt | nt | -0.5 | nt
CC(OC(=O)c1ccc(NS(=O)(=O)c2cccs2)cc1)C(=O)N(C)C1CCCCC1 (stereo not drawn) | -1.2 | -0.1 | 4.0 | -4.1
OCC[C@H]1C[C@@H](O)[C@H](O)[C@@]2(Cc3ccccc3O2)O1 | nt | -5.1 | 3.1 | nt
Clc1ccc(Oc2nc3ccccc3n3cccc23)cc1 | 1.1 | 26.4* | 1.0 | -9.6
Cc1ccc(Nc2nc(N)nc(CSC(=S)N3CCOCC3)n2)cc1 | nt | 0.9 | 8.0 | -8.9
CCOCCCn1c(SCC(=O)NC2CCCC2)nc2ccccc2c1=O | -0.6 | 1.1 | 3.1 | -3.3
SMILES | Hep lipid drop | CTSL1 counter | Arr AP2 block | p-CIP stab down
CCOc1cc(N2CCOCC2)c(OCC)cc1NC(=O)CN1CCCC(C)C1 (stereo not drawn) | -8.8 | 45.4* | 13.4 | 6.7
COc1ccc(OC)c(C(=O)COC(=O)CNC(=O)C2CCCCC2)c1 | -0.6 | 33.2* | 18.2 | -11.4
Cc1noc(NS(=O)(=O)c2ccc(NC(=O)CC34CC5CC(CC(Br)(C5)C3)C4)cc2)c1C | nt | 19.7* | 8.6 | -11.8
COc1ccc2[nH]c3c(=O)n(CCc4ccccc4)cnc3c2c1 | -39.5 | 3.3 | 28.5 | -10.6
CN(C)C(CNC(=O)C1CCCN(C(=O)c2ccc(Cl)cc2)C1)c1ccco1 (stereo not drawn) | nt | 18.5* | 5.5 | -14.9
Cc1cccc(NC(=O)c2cccc(S(=O)(=O)Nc3c(C)n(C)n(-c4ccccc4)c3=O)c2)c1 | nt | nt | -5.6 | nt
O=C1C=C(Nc2ccccc2C(=O)O)c2ccccc2C1=O | 9.0 | 28.9* | -11.4 | 6.6
CCOC(=O)c1cc(C(=O)c2cc(F)ccc2O)coc1=N | nt | -3.8 | -2.6 | -5.9
Cc1nn(Cc2c(F)c(F)c(F)c(F)c2F)c(C)c1NC(=O)c1ccc(COc2ccc(Cl)cc2Cl)o1 | -28.0 | 17.4* | 3.7 | 2.3
